Square brackets hold non-standard residues; d marks the D form. Peptide text beside a SMILES is read from it. * marks the point of attachment. Palmitoyl = CCCCCCCCCCCCCCCC(=O)*; Ahp = NCCCCCCC(=O)O; Ahx = NCCCCCC(=O)O; Sar = CNCC(=O)O
Columns and labels:
[1] = Rat serum stability; type: in vitro ADME
Outline: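 Male Sprague-Dawley rat trunk-blood serum, kept at −80 °C and used within 3 months. 10 μg peptide in 1 mL pre-warmed 25% serum in 0.1 M Tris-HCl pH 7.5 at 37 °C. Sampled at 0, 30 min, 1, 2, 4 and 8 h, quenched with TCA/isopropanol at −20 °C for 20 min, then centrifuged. Intact peptide measured by reverse-phase HPLC; t1/2 fitted from ≥3 independent time-courses.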

[2] = target: T1, hGAL1 (human galanin receptor GalR1) (Homo sapiens, UniProt P47211); test: Competitive binding assay, Eu-labeled galanin, time-resolved fluorescence
T1 sequence (P47211 1-349): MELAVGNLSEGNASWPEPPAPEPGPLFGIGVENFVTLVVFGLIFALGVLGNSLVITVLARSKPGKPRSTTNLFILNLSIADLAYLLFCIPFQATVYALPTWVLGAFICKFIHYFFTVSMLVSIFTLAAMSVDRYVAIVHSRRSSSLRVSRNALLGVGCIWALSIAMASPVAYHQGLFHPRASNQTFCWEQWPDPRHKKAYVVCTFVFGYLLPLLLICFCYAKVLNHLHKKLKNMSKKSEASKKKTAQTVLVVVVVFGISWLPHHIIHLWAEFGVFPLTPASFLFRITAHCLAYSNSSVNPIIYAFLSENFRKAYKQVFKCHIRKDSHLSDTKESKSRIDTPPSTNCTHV

[3] = octanol-water log D, shake-flask / HPLC; cited from earlier work
[4] = target: T2, hGAL2 (human galanin receptor GalR2) (Homo sapiens, UniProt O43603); test: Competitive binding assay, Eu-labeled galanin, time-resolved fluorescence
T2 sequence (O43603 1-387): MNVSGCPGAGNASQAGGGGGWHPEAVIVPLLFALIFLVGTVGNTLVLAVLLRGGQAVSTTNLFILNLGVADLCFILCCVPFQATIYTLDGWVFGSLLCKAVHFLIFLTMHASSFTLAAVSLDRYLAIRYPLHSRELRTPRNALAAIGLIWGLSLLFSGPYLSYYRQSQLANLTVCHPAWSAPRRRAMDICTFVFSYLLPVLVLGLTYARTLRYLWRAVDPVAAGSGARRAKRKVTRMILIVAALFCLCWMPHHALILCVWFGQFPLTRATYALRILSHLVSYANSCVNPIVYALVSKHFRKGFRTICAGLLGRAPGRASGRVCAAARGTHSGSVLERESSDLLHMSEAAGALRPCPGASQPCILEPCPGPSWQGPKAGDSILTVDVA

CCCCCCCCCCCCCCCC(=O)NCCCC[C@H](NC(=O)[C@@H](CCCCN)NC(=O)[C@@H](CCCCN)NC(=O)CCCCCCNC(=O)[C@H](Cc1ccc(O)cc1)NC(=O)CNC(=O)[C@H](C)NC(=O)[C@H](CO)NC(=O)[C@H](CC(N)=O)NC(=O)[C@H](CC(C)C)NC(=O)[C@@H](NC(=O)[C@H](Cc1c[nH]c2ccccc12)NC(=O)CNC)[C@@H](C)O)C(=O)N[C@H](CCCCN)C(N)=O [D-Gal(7-Ahp)-B2] (H-[Sar]WTLNSAGY[Ahp][dK][dK]K(Palmitoyl)[dK]-NH2)
half-life at 10 µg/mL ([1]; male, Sprague-Dawley, rat, 25% rat serum, pH 7.5): > 10 h

CCCCCCCCCCCCCCCC(=O)NCCCC[C@H](NC(=O)[C@@H](CCCCN)NC(=O)[C@@H](CCCCN)NC(=O)[C@H](Cc1ccc(O)cc1)NC(=O)CNC(=O)[C@H](C)NC(=O)[C@H](CO)NC(=O)[C@H](CC(N)=O)NC(=O)[C@H](CC(C)C)NC(=O)[C@@H](NC(=O)[C@H](Cc1c[nH]c2ccccc12)NC(=O)CNC)[C@@H](C)O)C(=O)N[C@H](CCCCN)C(N)=O [D-[des-LLGP]Gal-B2] (H-[Sar]WTLNSAGY[dK][dK]K(Palmitoyl)[dK]-NH2)
Ki [2]: ≥ 30 µM

CCCCCCCCCCCCCCCC(=O)NCCCC[C@H](NC(=O)[C@H](CCCCN)NC(=O)[C@H](CCCCN)NC(=O)[C@@H]1CCCN1C(=O)CNC(=O)[C@H](CC(C)C)NC(=O)[C@H](CC(C)C)NC(=O)[C@H](Cc1ccc(O)cc1)NC(=O)CNC(=O)[C@H](C)NC(=O)[C@H](CO)NC(=O)[C@H](CC(N)=O)NC(=O)[C@H](CC(C)C)NC(=O)[C@@H](NC(=O)[C@H](Cc1c[nH]c2ccccc12)NC(=O)CNC)[C@@H](C)O)C(=O)N[C@@H](CCCCN)C(N)=O [Gal-B2]
increase of t1/2 compared to Gal(1-16) ([1]; rat serum): 80 fold
log D [3]: 1.24

CCCCCCCCCCCCCCCC(=O)NCCCC[C@H](NC(=O)[C@H](CCCCN)NC(=O)[C@H](CCCCN)NC(=O)CCCCCNC(=O)[C@H](Cc1ccc(O)cc1)NC(=O)CNC(=O)[C@H](C)NC(=O)[C@H](CO)NC(=O)[C@H](CC(N)=O)NC(=O)[C@H](CC(C)C)NC(=O)[C@@H](NC(=O)[C@H](Cc1c[nH]c2ccccc12)NC(=O)CNC)[C@@H](C)O)C(=O)N[C@@H](CCCCN)C(N)=O [L-Gal(6-Ahx)-B2] (H-[Sar]WTLNSAGY[Ahx]KKK(Palmitoyl)K-NH2)
Ki [2]: 1.17 ± 0.3 µM

CCCCCCCCCCCCCCCC(=O)NCCCC[C@H](NC(=O)[C@H](CCCCN)NC(=O)[C@H](CCCCN)NC(=O)[C@H](Cc1ccc(O)cc1)NC(=O)CNC(=O)[C@H](C)NC(=O)[C@H](CO)NC(=O)[C@H](CC(N)=O)NC(=O)[C@H](CC(C)C)NC(=O)[C@@H](NC(=O)[C@H](Cc1c[nH]c2ccccc12)NC(=O)CNC)[C@@H](C)O)C(=O)N[C@@H](CCCCN)C(N)=O [[des-LLGP]Gal-B2] (H-[Sar]WTLNSAGYKKK(Palmitoyl)K-NH2)
Ki [4]: 27.4 µM
Ki [2]: ≥ 30 µM

— PMC4332549 (ChemMedChem, 2012)
